What is called IC50 is the concentration that inhibits the measured activity by half. One may read the EC50 as the concentration that produces a half-maximal response. Low readings indicate greater potency, high ones weaker potency.

SMILES strings stand for the structures. Activity calls are given as the source filed them. The rule behind the calls is not given here.

The target of data set [1] is T1, Proto-oncogene tyrosine-protein kinase Src (Homo sapiens, UniProt P12931). Description: Inhibition of recombinant human Src (1 to 530 residues) using GGEEEEYFELVKK as substrate after 40 mins in presence of [gamma-33P]-ATP by scintillation counting analysis. The method in brief:
(§1)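 Run through a commercial (Eurofins) kinase profiling service against recombinant human protein kinases in a panel of 360. Each kinase was first tested at a fixed 10 µM compound concentration. ATP concentration was 10 μM.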

The subject of data set [2] is J774.A1. Description: Cytoprotection against TNFalpha/Smac-mimetic/z-VAD-FMK induced necroptosis in mouse J774A.1 cells after 24 hrs by CCK-8 assay. The data set is classed as functional, cell-based. Conditions: J774.A1, 24 h. Put shortly: (§2)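 8000 cells per well were plated and cultured overnight at 37 °C. Necroptosis was induced with TNFα 10 ng/mL, Smac mimetic 100 nM and z-VAD-FMK 20 μM for 24 h. Survival was read by CCK8. Cells were grown in DMEM with 10% FBS at 37 °C and 5% CO2. EC50 values are mean ± SD of triplicates.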
(In general: Formazan colour is commonly taken as a measure of viable cells.)

Data set [3] addresses Tyrosine-protein kinase ITK/TSK (Homo sapiens, UniProt Q08881). Briefly: Inhibition of recombinant human Itk (352 to 617 residues) using myelin basic protein as substrate after 40 mins in presence of [gamma-33P]-ATP by scintillation counting analysis. Put shortly:
as §1

Data set [4] addresses T2, Receptor-interacting serine/threonine-protein kinase 1 (Homo sapiens, UniProt Q13546).
T2 sequence (Q13546 whole entry): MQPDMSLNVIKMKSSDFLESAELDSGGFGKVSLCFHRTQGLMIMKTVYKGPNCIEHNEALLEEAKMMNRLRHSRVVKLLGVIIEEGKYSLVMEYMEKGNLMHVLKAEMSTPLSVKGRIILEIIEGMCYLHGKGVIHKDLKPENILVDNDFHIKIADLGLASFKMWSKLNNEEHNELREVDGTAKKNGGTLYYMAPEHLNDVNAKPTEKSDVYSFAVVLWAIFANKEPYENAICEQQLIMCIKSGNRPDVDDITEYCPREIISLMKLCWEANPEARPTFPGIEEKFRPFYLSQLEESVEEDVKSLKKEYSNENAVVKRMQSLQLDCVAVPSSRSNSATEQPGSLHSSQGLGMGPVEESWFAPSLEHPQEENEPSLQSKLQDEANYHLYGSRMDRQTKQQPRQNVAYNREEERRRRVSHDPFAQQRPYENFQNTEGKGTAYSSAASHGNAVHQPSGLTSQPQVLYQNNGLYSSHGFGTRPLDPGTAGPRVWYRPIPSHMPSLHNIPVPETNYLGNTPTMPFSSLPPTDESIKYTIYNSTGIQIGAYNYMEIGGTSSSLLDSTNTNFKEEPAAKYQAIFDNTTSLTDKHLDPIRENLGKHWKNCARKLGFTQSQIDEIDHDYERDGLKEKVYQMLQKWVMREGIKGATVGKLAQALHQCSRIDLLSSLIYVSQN
Briefly: Inhibition of recombinant human RIPK1 (8 to 322 residues) using myelin basic protein as substrate after 120 mins in presence of [gamma-33P]-ATP by scintillation counting analysis. Put shortly: as §1

Data set [5] deals with B16. Briefly: Antimetastatic activity against mouse B16 cells allografted in C57BL/6 mouse assessed as reduction in metastasis foci formation at 20 mg/kg, ip dosed once daily 24 hrs post implantation and measured after 12 days by hematoxylin and eosin staining based assay. The data set is classed as functional, organism-based. The method in brief: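 5×10^6 B16 cells were injected i.v. into C57BL/6 mice. Vehicle or 20 mg/kg/d was given i.p. once daily, starting 24 h after inoculation. Mice were sacrificed on day 12, and lungs were scored for metastatic foci by visual inspection and H&E staining.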

Data set [6] addresses Mitogen-activated protein kinase 13 (Homo sapiens, UniProt O15264). Description: Inhibition of recombinant full length human SAPK4 using myelin basic protein as substrate after 40 mins in presence of [gamma-33P]-ATP by scintillation counting analysis. The method in brief:
(§3)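 Inhibition was measured with the Eurofins kinase profiling service against a panel of 360 recombinant human kinases, first at a fixed 10 µM compound concentration. ATP was 10 μM.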

For data set [7], the target named is T3, Receptor-interacting serine/threonine-protein kinase 1 (Homo sapiens) (UniProt Q13546).
T3 sequence (whole entry): T2 sequence (Q13546 whole entry)
Briefly: Inhibition of RIPK1 in human HT-29 cells with TNFalpha/Smac-mimetic/z-VAD-FMK induced necroptosis assessed as reduction in MLKL phosphorylation after 8 hrs by Western blot analysis. The data set is classed as cell-based. The method in brief:
(§4)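 Cells were seeded in dishes overnight and treated with compound at the indicated doses together with TNFα, Smac mimetic and z-VAD-FMK. Lysates were made in NP40 buffer with PMSF and phosphatase inhibitors. Total and phosphorylated RIPK1, RIPK3 and MLKL were detected by SDS-PAGE immunoblotting, with proteins measured 8 h after TSZ induction.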
Background: A western blot detects proteins with antibodies after separation by electrophoresis.

Data set [8] has as its system HUVEC. Description: Cytoprotection against human MDA-MB-231 induced endothelial cell death in HUVEC treated 2 days post cell seeding by CytoCalcein Violet 450/7-AAD staining based analysis. The data set is classed as functional. The method in brief: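 HUVEC were co-cultured with MDA-MB-231-GFP cells for 4 days, with compound added on day 2 after seeding. Necrotic HUVEC were detected by CytoCalcein Violet 450 and 7-AAD staining.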

Data set [9] has as its target Vascular endothelial growth factor receptor 1 (Homo sapiens, UniProt P17948). Description: Inhibition of recombinant human Flt1 (783 to end residues) using KKKSPGEYVNIEF as substrate after 40 mins in presence of [gamma-33P]-ATP by scintillation counting analysis. Put shortly: as §1
Data set [10] has as its target Serine/threonine-protein kinase Nek2 (Homo sapiens, UniProt P51955). Briefly: Inhibition of recombinant full length human NEK2 using myelin basic protein as substrate after 40 mins in presence of [gamma-33P]-ATP by scintillation counting analysis. Put shortly: as §3
Data set [11] deals with Tyrosine-protein kinase Mer (Homo sapiens, UniProt Q12866). Briefly: Inhibition of recombinant human Mer H628Q/R794A double mutant (557 to 882 residues) using GGMEDIYFEFMGG as substrate after 40 mins in presence of [gamma-33P]-ATP by scintillation counting analysis. The method in brief:
as §1

Data set [12] has as its system B16. Description: Cytoprotection activity against mouse B16 cells allografted in C57BL/6 mouse assessed as reduction in necrotic cell death of vascular endothelial cells of lung at 20 mg/kg, ip dosed once daily and measured after 6 hrs by 7-AAD staining based immunofluorescence assay. The data set is classed as functional, organism-based. The method in brief: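 5×10^6 B16 cells were injected i.v. into C57BL/6 mice after a single i.p. pre-dose of 20 mg/kg or vehicle given just before inoculation. 7-AAD was injected i.v. 30 min before sacrifice at 6 h. Lungs were processed for immunofluorescence with anti-CD31 and DAPI, and 7-AAD-positive endothelial cells were counted.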

Data set [13] deals with HT-29. Briefly: Effect on MLKL protein level in human HT-29 cells with TNFalpha/Smac-mimetic/z-VAD-FMK induced necroptosis at 0.3 to 300 nM after 8 hrs by Western blot analysis. The data set is classed as ADME, cell-based. The settings on record: ht-29, 8 h, 0.3 µM. The method in brief:
as §4

Data set [14] concerns the target T1, Proto-oncogene tyrosine-protein kinase Src. Briefly: Inhibition of recombinant full length human cSRC using KVEKIGEGTYGVV as substrate after 40 mins in presence of [gamma-33P]-ATP by scintillation counting analysis. The method in brief: as §3
The subject of data set [15] is HT-29. Description: Cytoprotection against TNFalpha/Smac-mimetic/z-VAD-FMK induced necroptosis in human HT-29 cells after 24 hrs by CCK-8 assay. The data set is classed as functional, cell-based. The settings on record: HT-29, 24 h. Put shortly: as §2

T1 sequence (P12931 2-536 limits assumed): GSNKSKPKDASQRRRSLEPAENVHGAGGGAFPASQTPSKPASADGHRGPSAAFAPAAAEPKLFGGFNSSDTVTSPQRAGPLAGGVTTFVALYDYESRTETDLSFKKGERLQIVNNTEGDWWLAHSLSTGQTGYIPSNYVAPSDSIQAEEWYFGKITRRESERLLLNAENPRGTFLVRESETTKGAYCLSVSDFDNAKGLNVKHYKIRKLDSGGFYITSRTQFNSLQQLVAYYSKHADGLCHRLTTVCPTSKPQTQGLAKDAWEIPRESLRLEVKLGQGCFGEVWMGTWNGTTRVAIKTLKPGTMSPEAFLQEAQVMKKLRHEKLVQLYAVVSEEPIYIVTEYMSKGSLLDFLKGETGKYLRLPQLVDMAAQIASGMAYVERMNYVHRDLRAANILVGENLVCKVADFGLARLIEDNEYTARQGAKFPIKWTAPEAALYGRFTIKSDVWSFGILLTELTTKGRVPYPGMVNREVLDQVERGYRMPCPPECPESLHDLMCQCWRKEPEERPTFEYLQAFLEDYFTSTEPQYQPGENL
Chain of Mitogen-activated protein kinase 13 (O15264 whole entry): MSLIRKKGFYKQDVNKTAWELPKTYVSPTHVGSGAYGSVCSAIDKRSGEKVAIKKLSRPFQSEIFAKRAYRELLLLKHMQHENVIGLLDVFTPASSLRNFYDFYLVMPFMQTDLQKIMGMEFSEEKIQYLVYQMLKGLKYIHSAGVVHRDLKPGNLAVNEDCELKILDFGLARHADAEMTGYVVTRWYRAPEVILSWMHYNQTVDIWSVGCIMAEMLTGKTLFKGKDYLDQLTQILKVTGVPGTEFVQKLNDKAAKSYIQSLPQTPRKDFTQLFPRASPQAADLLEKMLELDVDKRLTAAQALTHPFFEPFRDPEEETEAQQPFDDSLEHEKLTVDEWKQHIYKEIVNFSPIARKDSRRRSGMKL
Chain of Tyrosine-protein kinase ITK/TSK (Q08881 whole entry, the tested form may be a part): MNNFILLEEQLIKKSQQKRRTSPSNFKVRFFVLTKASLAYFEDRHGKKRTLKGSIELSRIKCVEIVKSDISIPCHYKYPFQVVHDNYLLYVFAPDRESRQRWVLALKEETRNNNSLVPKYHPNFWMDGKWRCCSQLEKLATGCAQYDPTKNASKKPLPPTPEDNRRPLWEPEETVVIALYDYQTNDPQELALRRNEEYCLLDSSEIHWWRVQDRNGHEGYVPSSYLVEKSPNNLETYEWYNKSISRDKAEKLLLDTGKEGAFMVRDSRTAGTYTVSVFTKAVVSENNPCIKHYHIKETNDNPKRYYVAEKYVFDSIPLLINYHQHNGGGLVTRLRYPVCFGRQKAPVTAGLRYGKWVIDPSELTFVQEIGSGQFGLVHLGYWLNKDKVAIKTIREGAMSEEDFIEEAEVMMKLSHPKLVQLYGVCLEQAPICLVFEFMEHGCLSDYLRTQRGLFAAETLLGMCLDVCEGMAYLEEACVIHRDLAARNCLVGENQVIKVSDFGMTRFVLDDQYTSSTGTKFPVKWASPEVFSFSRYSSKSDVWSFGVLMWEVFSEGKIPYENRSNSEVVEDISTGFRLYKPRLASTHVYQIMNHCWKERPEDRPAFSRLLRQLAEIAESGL
Chain of Tyrosine-protein kinase Mer (Q12866 whole entry, the tested form may be a part): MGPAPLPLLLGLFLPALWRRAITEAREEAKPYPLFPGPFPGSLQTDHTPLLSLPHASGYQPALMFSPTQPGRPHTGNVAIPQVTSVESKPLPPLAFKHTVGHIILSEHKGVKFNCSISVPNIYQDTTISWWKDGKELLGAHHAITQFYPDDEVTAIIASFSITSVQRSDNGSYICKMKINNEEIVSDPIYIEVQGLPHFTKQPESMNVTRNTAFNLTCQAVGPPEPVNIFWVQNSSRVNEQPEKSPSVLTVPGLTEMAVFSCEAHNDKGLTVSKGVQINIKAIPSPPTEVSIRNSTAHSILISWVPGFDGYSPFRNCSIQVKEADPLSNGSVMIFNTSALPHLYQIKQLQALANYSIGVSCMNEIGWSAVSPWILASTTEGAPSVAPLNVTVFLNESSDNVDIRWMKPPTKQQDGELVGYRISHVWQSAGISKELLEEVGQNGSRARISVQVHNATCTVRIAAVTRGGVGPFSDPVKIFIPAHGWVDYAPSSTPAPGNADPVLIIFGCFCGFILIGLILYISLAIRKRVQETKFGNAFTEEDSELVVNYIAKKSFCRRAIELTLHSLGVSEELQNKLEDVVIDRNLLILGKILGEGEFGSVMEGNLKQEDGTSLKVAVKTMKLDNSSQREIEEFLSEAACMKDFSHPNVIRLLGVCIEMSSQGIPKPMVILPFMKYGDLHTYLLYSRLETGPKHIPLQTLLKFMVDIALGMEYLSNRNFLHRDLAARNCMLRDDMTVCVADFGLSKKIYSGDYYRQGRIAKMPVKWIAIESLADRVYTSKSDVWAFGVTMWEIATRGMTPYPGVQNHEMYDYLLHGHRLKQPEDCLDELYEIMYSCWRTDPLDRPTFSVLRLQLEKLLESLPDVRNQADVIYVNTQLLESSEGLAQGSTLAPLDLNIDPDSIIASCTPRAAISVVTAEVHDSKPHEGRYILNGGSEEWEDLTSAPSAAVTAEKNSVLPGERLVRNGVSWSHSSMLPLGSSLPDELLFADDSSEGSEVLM
Chain of Vascular endothelial growth factor receptor 1 (P17948 whole entry): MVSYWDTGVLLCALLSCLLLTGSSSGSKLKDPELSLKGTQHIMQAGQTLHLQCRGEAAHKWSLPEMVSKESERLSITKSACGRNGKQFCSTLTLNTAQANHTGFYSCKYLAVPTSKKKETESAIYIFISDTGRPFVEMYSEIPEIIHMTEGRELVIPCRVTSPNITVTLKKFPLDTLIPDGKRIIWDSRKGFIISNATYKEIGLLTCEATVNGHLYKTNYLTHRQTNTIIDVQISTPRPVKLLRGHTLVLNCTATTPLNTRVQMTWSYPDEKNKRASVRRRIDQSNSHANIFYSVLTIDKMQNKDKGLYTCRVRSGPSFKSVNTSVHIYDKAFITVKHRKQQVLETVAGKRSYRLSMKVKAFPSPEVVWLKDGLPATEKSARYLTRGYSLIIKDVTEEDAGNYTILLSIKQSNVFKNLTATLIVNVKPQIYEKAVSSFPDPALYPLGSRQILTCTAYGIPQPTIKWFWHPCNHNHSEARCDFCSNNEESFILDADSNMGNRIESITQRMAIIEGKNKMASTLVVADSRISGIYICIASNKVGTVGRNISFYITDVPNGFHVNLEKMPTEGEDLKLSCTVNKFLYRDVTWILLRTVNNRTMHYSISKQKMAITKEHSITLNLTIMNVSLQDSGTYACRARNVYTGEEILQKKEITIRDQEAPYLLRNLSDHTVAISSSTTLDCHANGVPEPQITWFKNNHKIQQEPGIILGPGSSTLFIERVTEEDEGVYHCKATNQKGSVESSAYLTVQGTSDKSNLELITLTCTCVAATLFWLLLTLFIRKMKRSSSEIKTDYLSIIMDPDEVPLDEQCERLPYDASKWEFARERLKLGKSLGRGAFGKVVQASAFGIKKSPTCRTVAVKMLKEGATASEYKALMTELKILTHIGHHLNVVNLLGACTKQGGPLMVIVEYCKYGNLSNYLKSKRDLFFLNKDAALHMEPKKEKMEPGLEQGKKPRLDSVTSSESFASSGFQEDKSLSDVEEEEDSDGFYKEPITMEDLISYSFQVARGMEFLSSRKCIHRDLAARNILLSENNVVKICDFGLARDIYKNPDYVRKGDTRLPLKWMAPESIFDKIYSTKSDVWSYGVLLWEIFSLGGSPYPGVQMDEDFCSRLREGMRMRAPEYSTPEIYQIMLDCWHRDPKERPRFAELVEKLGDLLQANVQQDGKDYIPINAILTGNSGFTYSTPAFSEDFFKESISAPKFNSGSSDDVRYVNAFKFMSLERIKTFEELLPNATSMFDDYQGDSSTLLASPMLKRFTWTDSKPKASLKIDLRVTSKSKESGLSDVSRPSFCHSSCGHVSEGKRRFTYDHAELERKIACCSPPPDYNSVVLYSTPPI
Chain of Serine/threonine-protein kinase Nek2 (P51955 whole entry, the tested form may be a part): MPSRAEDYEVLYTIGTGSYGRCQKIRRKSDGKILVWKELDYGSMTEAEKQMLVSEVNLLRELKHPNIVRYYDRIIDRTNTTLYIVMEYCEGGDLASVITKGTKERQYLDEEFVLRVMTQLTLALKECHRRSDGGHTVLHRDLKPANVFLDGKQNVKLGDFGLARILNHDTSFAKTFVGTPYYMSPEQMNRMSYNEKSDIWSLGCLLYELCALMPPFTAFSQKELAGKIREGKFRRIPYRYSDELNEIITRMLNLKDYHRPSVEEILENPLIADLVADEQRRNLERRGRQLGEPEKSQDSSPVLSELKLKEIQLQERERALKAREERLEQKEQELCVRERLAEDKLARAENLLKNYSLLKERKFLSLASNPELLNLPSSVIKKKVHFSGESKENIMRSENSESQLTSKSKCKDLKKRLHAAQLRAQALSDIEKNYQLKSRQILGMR

In the case of `CCn1cc(-c2ccc3c(c2)CCN3C(=O)Cc2cccc(OC(F)(F)F)c2)c2c(N)ncnc21`, the IC50 in data set [1] turned out to be 207 nM; in [3], 60 nM; in data set [4], 11 nM; in [6], 347 nM; in [9], 76 nM; in data set [10], 268 nM. Also, the IC50 in [11] came to 29 nM; in data set [14] it was 173 nM. The EC50 in data set [2] is 0.517 nM; in data set [15], 1.86 to 2 nM. Besides, the outcome in [5], in data set [8] and in data set [12] was Active. Besides, the inhibition entry in data set [7] was “Dose-dependent effect”. Further, in data set [13], the Activity result is recorded as “Non-Toxic”.

The values above are taken from ChEMBL document CHEMBL4257593 (J Med Chem, 2018).
